What was measured:
[1] = target: T1, C-X-C chemokine receptor type 2 (Homo sapiens, UniProt P25025); assay: Displacement of [125I]IL8 from human recombinant CXCR2 expressed in HEK293 membranes by SPA
T1 sequence (P25025 whole entry): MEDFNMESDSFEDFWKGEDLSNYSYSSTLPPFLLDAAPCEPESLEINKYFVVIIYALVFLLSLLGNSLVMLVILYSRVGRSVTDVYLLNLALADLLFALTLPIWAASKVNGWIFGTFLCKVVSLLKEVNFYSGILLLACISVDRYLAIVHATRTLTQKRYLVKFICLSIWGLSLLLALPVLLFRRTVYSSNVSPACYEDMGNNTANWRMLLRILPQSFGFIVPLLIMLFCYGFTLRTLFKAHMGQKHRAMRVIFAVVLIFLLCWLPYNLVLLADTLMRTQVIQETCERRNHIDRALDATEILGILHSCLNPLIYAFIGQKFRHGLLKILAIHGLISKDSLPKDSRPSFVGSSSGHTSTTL
How it was run: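 Human recombinant CXCR2 in HEK293 cell membranes, screened by scintillation proximity assay at the HTS stage. SPA actives were then validated in a conventional filter-wash [125I]IL8 binding assay on hrCXCR2.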

[2] = target: T2, Interleukin-8 receptors, CXCR1/CXCR2 (Homo sapiens, UniProt P25025+P25024); assay: Inhibition of GROalpha-stimulated intracellular calcium mobilisation in human neutrophils by FLIPR; format: functional, cell-based
T2 sequence (P25025 whole entry): T1 sequence (P25025 whole entry)
T2 sequence (P25024 whole entry): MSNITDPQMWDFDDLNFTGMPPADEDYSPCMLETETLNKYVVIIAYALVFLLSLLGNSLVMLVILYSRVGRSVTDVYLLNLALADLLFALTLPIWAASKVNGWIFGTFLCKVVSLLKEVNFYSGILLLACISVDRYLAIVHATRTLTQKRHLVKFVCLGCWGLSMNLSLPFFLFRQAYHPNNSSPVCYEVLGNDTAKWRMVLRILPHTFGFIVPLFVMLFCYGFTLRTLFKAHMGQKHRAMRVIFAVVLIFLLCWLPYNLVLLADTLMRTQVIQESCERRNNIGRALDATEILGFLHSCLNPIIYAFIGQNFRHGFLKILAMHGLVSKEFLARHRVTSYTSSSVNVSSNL

[3] = Clearance in human liver microsome; format: ADME; conditions: liver microsomes
[4] = Distribution coefficient of the compound, log D; format: physicochemical; conditions: octanol/water
[5] = target: T3, C-X-C chemokine receptor type 2 (Homo sapiens) (UniProt P25025); assay: Inhibition of CXCR2 at 10 uM
T3 sequence (whole entry): T1 sequence (P25025 whole entry)

[6] = Clearance in iv dosed rat; format: ADME, organism-based; conditions: in vivo
[7] = Volume of distribution in iv dosed rat; format: ADME, organism-based; conditions: in vivo, read-out: Vdss
[8] = Half life in iv dosed rat; format: ADME, organism-based; conditions: in vivo
[9] = Oral bioavailability in rat; format: ADME, organism-based; conditions: in vivo
[10] = Protein binding in plasma; format: ADME, cell-free; conditions: human, read-out: PPB (converted)

Structure (SMILES) | IC50 [1] | inhibition [5] | other results
CCCCCSc1nc(O)c2sc(N)nc2n1 | 10000 nM | – | IC50 [2]: 2000 nM; microsomal CLint [3]: 18 µL/min/mg; logD [4]: 2.9
CCCCCSc1nc(Cl)c2sc(N)nc2n1 | – | < 50% | –
CSc1nc(O)c2sc(N)nc2n1 | – | < 50% | –
CCCCCSc1nc(NCCCO)c2sc(N)nc2n1 | – | < 50% | –
CC[C@H](CO)Nc1nc(SCc2cccc(F)c2F)nc2nc(N)sc12 | 9.5 nM | – | –
CC(C)(CO)Nc1nc(SCc2cccc(Oc3ccccc3)c2)nc2nc(N)sc12 | 50 nM | – | –
CC[C@@H](CO)Nc1nc(SCc2cccc(Oc3ccccc3)c2)nc2nc(N)sc12 | 1400 nM | – | –
CC[C@H](CO)Nc1nc(SCc2ccccc2)nc2nc(N)sc12 | 120 nM | – | microsomal CLint [3]: 6 µL/min/mg; clearance [6]: 40 mL/min/kg; Vd [7]: 2.2 L/kg; half-life [8]: 1 h
CC(C)(CO)Nc1nc(SCc2cccc(F)c2F)nc2nc(N)sc12 | 14 nM | – | IC50 [2]: 40 nM; microsomal CLint [3]: 31 µL/min/mg; logD [4]: 3.4; clearance [6]: 25 mL/min/kg; Vd [7]: 1.9 L/kg; half-life [8]: 1.2 h; bioavailability [9]: 15%; fraction unbound [10]: 0.016
CCSc1nc(O)c2sc(N)nc2n1 | – | < 50% | –
CC[C@@H](CO)Nc1nc(SCc2ccccc2)nc2nc(N)sc12 | 3900 nM | – | –
CCCCCSc1nc(NCCO)c2sc(N)nc2n1 | 7000 nM | – | –
Nc1nc2nc(SCc3ccccc3)[nH]c(=O)c2s1 | 1300 nM | – | microsomal CLint [3]: < 3 µL/min/mg
CCCCCSc1nc(N(CC)CC)c2sc(N)nc2n1 | – | < 50% | –

Further lines, with some results ahead:

IC50 [1] | inhibition [5] | Structure (SMILES) | other results
– | < 50% | CCCCCSc1nc(O)c2sc(Br)nc2n1 | –
350 nM | – | CC[C@H](CO)Nc1nc(SCc2cccc(Oc3ccccc3)c2)nc2nc(N)sc12 | –
– | < 50% | Nc1nc2nc(SCc3ccccc3)nc(SCC(=O)O)c2s1 | –
– | < 50% | Nc1nc2nc(SCc3ccccc3)nc(SCCO)c2s1 | –
– | < 50% | CCCCCSc1nc(O)c2sc(NC(C)=O)nc2n1 | –
– | < 50% | CCCCCSc1nc(O)c2sc(NC)nc2n1 | –
– | < 50% | CCCCCSc1nc(NC2CCCC2)c2sc(N)nc2n1 | –
480 nM | – | Nc1nc2nc(SCc3cccc(Oc4ccccc4)c3)[nH]c(=O)c2s1 | –
10000 nM | – | CCCCCSc1nc2ncsc2c(=O)[nH]1 | –
10000 nM | – | Nc1nc2nc(SCc3ccccc3)nc(N)c2s1 | –
– | < 50% | Nc1nc2nc(SCc3ccccc3)nc(Cl)c2s1 | –
– | < 50% | Nc1nc2nc(SCc3cccc(Oc4ccccc4)c3)nc(Cl)c2s1 | –
– | < 50% | COC(=O)CSc1nc(SCc2ccccc2)nc2nc(N)sc12 | –
– | < 50% | Nc1nc2nc(SCc3cccc(F)c3F)nc(Cl)c2s1 | –
270 nM | – | Nc1nc2nc(SCc3cccc(F)c3F)[nH]c(=O)c2s1 | microsomal CLint [3]: 2 µL/min/mg; clearance [6]: 9.5 mL/min/kg; Vd [7]: 0.9 L/kg; half-life [8]: 3.5 h

Source: ChEMBL document CHEMBL1149469, “Hit-to-Lead studies: the discovery of potent, orally bioavailable thiazolopyrimidine CXCR2 receptor antagonists” (Bioorg Med Chem Lett, 2006)
